Screens as filed in PubChem BioAssay.
The entries come from a sample that favours hits as a whole.
T cruzi repl: T. cruzi replication inhibition | T. cruzi beta-gal in NIH3T3, luminescence, 90 h | inhibition, % (no concentration beside the values) | 300,000 tested, 1.4% active | AID 1885;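 active means mean inhibition across valid replicates above about 55%, limit read from the data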;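 further: signal also drops with host cell toxicity which is not excluded here; higher percent means less beta-gal luminescence so fewer parasites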
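System: mouse NIH/3T3 fibroblasts infected with β-gal-expressing T. cruzi Tulahuen C4 / Input: NIH/3T3 cells, 5,000 per well / Buffer or medium: Low-serum DMEM with 2% FBS / Probe or stimulus: 5000 reporter trypomastigotes per well / Schedule: ≥90 h infection period, 3 h prior cell attachment / Measured by: GalScreen luminescence, 60 min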
CHOP inhibitor: CHOP inhibition in unfolded protein response; inhibition, % at 10 µM; AID 2732; 220,000 tested, 3.8% active; CHO-K1 CHOP-promoter luciferase, tunicamycin-induced, 15-18 h;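 active means compounds that reduced the stress-induced luciferase reporter signal by more than about 70% of percent inhibition, limit read from the data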
Dynein cargo inh: dynein cargo transport inhibition; 3617.4 mouse cells, GR-EGFP nuclear translocation imaging; test concentration mostly 20 µM; stimulated with dexamethasone, 1 µM; hits give low values; z-score, hits read low; 220,000 tested, 0.47% active;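 active means plate z-score of nuclear minus cytoplasmic receptor signal below a set negative limit, without overly bright fluorescence or cell loss, cut at about -3.5 in these data, passing the limit was not always enough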;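 further: z-score of nuclear minus cytoplasmic ring GR-EGFP intensity difference per well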
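Also added – dexamethasone, 1.0 µM final · Buffer or medium – tet-free, stripped-serum medium · Schedule – induction 48 h, compound 1 h, agonist 30 min · Detection – formaldehyde fixation, Hoechst nuclear stain, 10x automated fluorescence imaging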
UPR XBP1 act: activators of adaptive arm of unfolded protein response (XBP1) | CHO-XBP1 luciferase reporter, IRE1-XBP1 UPR activation, luminescence; percent of tunicamycin response, DMSO as zero | activation, % at 20 µM | 330,000 tested, 0.33% active;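 active means versus positive control, 20 µM dose yields 30% or more activation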
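assay system = CHO-XBP1 luciferase reporter cells | amount = 1000 cells/well | buffer or medium = F12 plus 10% FBS | compound dosing = single point, 20 µM final compound, 1% DMSO | incubation = 16-18 h cell attachment at 37 °C, then 6 h compound exposure | detection = Steady-Glo luminescence read | controls = tunicamycin 10 µg/mL and vehicle-only wells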
UPR CHOP act: apoptotic UPR (CHOP) activation; activation, % at 10 µM; CHO-CHOP luciferase reporter, luminescence; percent of tunicamycin response over DMSO baseline; 330,000 tested, 0.34% active; AID 449763;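 active means at 10 µM dose, activation of 40% or more, normalized to positive control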
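Assay system: CHO cells with stable CHOP pathway luciferase reporter; Buffer or medium: F12 plus 10% serum; Times: 16-18 h cell attachment, then 6 h compound exposure, 37 °C; Signal: luciferase luminescence; Read-out basis: percent activation relative to tunicamycin control; Control set: tunicamycin high control, DMSO low control.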
Lmaj promast: Leishmania major promastigote growth inhibition | Leishmania major promastigotes, resazurin fluorescence viability | inhibition, % at 10 µM | 200,000 tested, 9% active | AID 1063; in the data active means inhibition above about 50%;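 further: promastigotes grown with compound for 44 hours at 28 °C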
Of the large screens only hits and unclear results are named; the others gave an inactive call.

O=C(Nc1cccc(S(=O)(=O)N2CCCCC2)c1)c1c2c(nc3ccccc13)CCN(Cc1ccccc1)C2	Lmaj promast 90
O=C(CN(C(=O)CCC(=O)Nc1nccs1)c1ccc(F)cc1)NCc1ccccc1	none (no result: CHOP inhibitor, Dynein cargo inh, Lmaj promast)
CCOc1ccc(C(=O)Nc2ccc(NC(=O)c3ccccc3)cc2)cc1Br	none (no result: CHOP inhibitor, Dynein cargo inh, Lmaj promast)
Clc1ccc(Cl)c(OCCCCN2CCNCC2)c1	T cruzi repl 60 (no result: CHOP inhibitor, Dynein cargo inh, Lmaj promast)
O=C1N/C(=N\N=C\c2cccs2)SC1Cc1cccc(Cl)c1 (configuration not stated)	CHOP inhibitor 88
O=C(COC(=O)C1CSC2(c3ccc(F)cc3)CCC(=O)N12)NC(=O)NC1CCCC1 (configuration not stated)	CHOP inhibitor 72.9
COc1ccc(/C=C2\N=C(c3ccc(C)cc3)OC2=O)cc1	none (no result: CHOP inhibitor, Dynein cargo inh, Lmaj promast)
CCC1CN(C(=O)N2CCC(C(=O)Nc3ccccc3F)CC2)c2ccccc2O1 (configuration not stated)	none (no result: CHOP inhibitor, Dynein cargo inh, Lmaj promast)
COc1ccc2noc3c2c1C(=O)c1ccccc1-3	none (no result: CHOP inhibitor, Dynein cargo inh, Lmaj promast)
CC1CCCN(CCCOc2ccccc2-c2ccccc2)C1 (configuration not stated)	Lmaj promast 94.3 (no result: UPR XBP1 act, UPR CHOP act)
CSCCC1NC(=O)N(CC(=O)N2CCc3ccccc3C2)C1=O (configuration not stated)	none (no result: T cruzi repl, CHOP inhibitor, Dynein cargo inh, Lmaj promast)
COC(=O)c1ccc(COC(=O)CNC(=O)c2cccs2)cc1	none (no result: CHOP inhibitor, Dynein cargo inh, Lmaj promast)
COCC(=O)NC1CCN(CC(=O)Nc2ccc(OC)cc2[N+](=O)[O-])CC1	none
COc1ccc(NC(=S)NCCC(c2ccccc2)c2ccccc2)c(OC)c1	none
CSc1nc(N)c(NC(=O)c2ccc(Br)o2)c(=O)[nH]1	none (no result: CHOP inhibitor, Dynein cargo inh, Lmaj promast)
O=C(c1cc2sccc2n1Cc1ccccc1)N1CCN(c2nc3ccccc3s2)CC1	CHOP inhibitor 71
CCN(CC)c1ccc(Nc2nc(N3CCOCC3)c3ccccc3n2)cc1	CHOP inhibitor 74, Lmaj promast 97
CN(C)/C=C(\C#N)C(=O)N/N=C/c1ccccc1	none
COc1ccc(Cc2n[nH]c(=S)n2Cc2ccccc2)cc1Cl	Lmaj promast 97
O=S(=O)(Cc1nnnn1-c1ccccc1)c1ccc(Cl)cc1	none (no result: CHOP inhibitor, Dynein cargo inh, Lmaj promast)
CCCCC(c1nnnn1Cc1ccco1)N1CCN(c2nc3ccccc3s2)CC1 (configuration not stated)	Lmaj promast 97
CN1c2ccccc2C(C)(C)C12C=Cc1cc(O)ccc1O2 (configuration not stated)	Lmaj promast 99 (no result: CHOP inhibitor)
COc1ccc(/C=C/C(=O)c2cc(F)ccc2OC(=O)c2ccccc2C)cc1OC	Lmaj promast 60
O=C(CSc1nnc(SCc2ccc(Cl)cc2)s1)N/N=C/c1ccc(Cl)cc1Cl	CHOP inhibitor 73, UPR XBP1 act 70
Cc1ccc(C(C)C)c(OCCCNCc2cccnc2)c1	Lmaj promast 87
Cc1ccc(C(=O)NCCSCc2ccc(Cl)cc2Cl)cc1[N+](=O)[O-]	none
O=C(N/N=C/C=C/c1ccccc1[N+](=O)[O-])c1cccs1	none
Cc1ccc(C(C#N)c2ccc(C(=O)c3ccc(F)cc3)cc2)cc1 (configuration not stated)	Lmaj promast 54
Cc1ccc(-n2c(C)c(C)c3c(NCCO)ncnc32)cc1	none (no result: CHOP inhibitor, Dynein cargo inh, Lmaj promast)
Cc1cc(C2=NNC(=NC3CCCCC3)SC2)c(C)n1-c1c(C)n(C)n(-c2ccccc2)c1=O	none
CCOc1ccc(-c2c(=O)n(OCc3ccccc3Br)c3ccccc3[n+]2[O-])c(OCC)c1	none
C=C(C)CN=C1NN=C(c2cc(C)n(-c3ccc(C)cc3)c2C)CS1	CHOP inhibitor 74.5, Lmaj promast 91.1
COc1ccc2nc(Nc3nc(CSc4nnnn4-c4ccccc4)cc(=O)[nH]3)nc(C)c2c1	none
CCN1CCCC1CNCc1cccc(OC)c1OCc1ccccc1F (configuration not stated)	Lmaj promast 100
COc1ccc(CNC(=O)NC2CCCCC2)cc1	none
O=C(CCC1CCCCC1)NCCS(=O)(=O)N1CCN(c2ccccc2)CC1	none (no result: CHOP inhibitor, Dynein cargo inh, Lmaj promast)
CC(C)COc1ccc(C(=O)Nc2ccc(SC(F)F)cc2)cc1	Lmaj promast 52
C=CCOc1nc(-c2ccncc2)nc2ccccc12	CHOP inhibitor 71.1
CNCCC=C1c2ccccc2C=Cc2ccccc21	none (no result: T cruzi repl, CHOP inhibitor, Dynein cargo inh, Lmaj promast)
OC12CCCCC1C(c1ccc3c(c1)OCO3)N(Cc1cccc(F)c1)CC2 (configuration not stated)	none (no result: UPR XBP1 act, UPR CHOP act)
